Published values pooled from the literature.
Lines come from different studies, so protocols differ.
Effect on: cell growth or viability

Structure (SMILES) | cell line | test | conditions | measurement | value
Cc1ccc(NC(=O)c2ccc(CN3CCN(C)CC3)cc2)cc1Nc1nccc(-c2cccnc2)n1 | HeLa | MTT | 20 µM, 48 h | inhibition | 21%
COc1cc(-c2ccc(-c3ccc(C(=N)N)nc3)s2)cc(OC)c1OC | SK-MEL-2 | SRB |  | GI50 | 2.09 µM
O=C1Nc2ccccc2C1=NNc1nnc2n1N=C(c1ccccc1)CS2 | Hs-578T | SRB | 10 µM | inhibition | 28%
CC[C@@H](C)[C@H](N)C(=O)N1Cc2ccccc2C1 | NB-4 | ATP luminescence | 48 h | IC50 | 1.5 µM
COc1cc(-c2ncn(/C=C\C(=O)OC(C)C)n2)cc(C(F)(F)F)c1 | SKM-1 |  | 72 h | IC50 | 0.08 µM
CC(C)C[C@H](NC(=O)[C@H](Cc1ccccc1)NC(=O)c1cnccn1)B(O)O | U2OS | ATP luminescence |  | IC50 | 0.011 µM
COc1cc(F)ccc1-c1cc(Nc2cc(CS(C)(=N)=O)ccn2)ncc1F (stereo not shown) | HeLa |  | 24 h | GI50 | 0.045 µM
COc1ccc(-c2ccc(-c3ccc(C(=N)N)nc3)s2)cc1Cl | UACC-62 | SRB |  | GI50 | 1.76 µM
NCCOc1cc(NC(=O)c2cc(OCc3ccc(F)cc3)cc(C(=O)Nc3cc(OCCN)c4ccccc4n3)n2)nc2ccccc12 | U2OS | ATP luminescence | 72 h | IC50 | 5.6 µM
N[C@@H]1CCCN(c2c(/C=C3\SC(=O)NC3=O)cccc2-c2ccccc2)C1 | KMS-11 | thymidine uptake |  | GI50 | 4.67 µM
CCCCCCCCCCCCNC(=S)NCCCC[C@H](NC(=O)OCc1ccccc1)C(=O)N[C@@H](C)C(=O)N[C@@H](CCCNC(=N)N)C(N)=O | HeLa | MTT | 72 h | EC50 | 41.4 to 53.1 µM
N[C@@H](CC(=O)N1CCN(C(c2ccc(F)cc2)c2ccc(F)cc2)CC1)C(=O)N1Cc2ccccc2C1 | HEL | ATP luminescence | 48 h | IC50 | 31.7 µM
CCCCCCCCCCCCNC(=S)NCCCC[C@H](NS(C)(=O)=O)C(=O)N[C@H](C)C(=O)N[C@@H](CCCNC(=N)N)C(=O)N1CCOCC1 | HeLa | MTT | 72 h | EC50 | 89.8 to 126 µM
COc1cc(C(=O)Nc2cc(OC)c3ccccc3n2)nc(C(=O)Nc2cc(OC)c3ccccc3n2)c1 | U2OS | ATP luminescence | 72 h | IC50 | > 40 µM
C[C@@H](NC(=O)[C@H](CCCCNC(=O)C(F)(F)F)NS(C)(=O)=O)C(=O)N[C@@H](CCCNC(=N)N)C(N)=O | HeLa | MTT | 72 h | EC50 | 52.1 to 75.8 µM
Cn1nnc2c(C(N)=O)ncn2c1=O | Hs746T |  |  | EC50 | > 1000 µM
